The results in this text go back to ChEMBL document CHEMBL1156710, “Design, synthesis and characterization of some bioactive conjugates of curcumin with glycine, glutamic acid, valine and demethylenated piperic acid and study of their antimicrobial and antiproliferative properties” (2008).

In brackets after ≈: the same amount, converted by molar mass. Activity calls are given as the source filed them. The rule behind the calls is not given here.

One assay relates to Klebsiella aerogenes. Nature of the assay: Antibacterial activity against Klebsiella aerogenes after 18 hrs by broth microdilution susceptibility test. Type of assay: functional. In short, it runs like this: (§1)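 Broth microdilution in Mueller-Hinton broth at pH 7.4. Inoculum came from a broth culture grown 4–6 h to log phase. Compound dilutions were […]. Tubes were shaken and incubated at 37 °C for 18 h, then read for turbidity. MIC is the lowest concentration with no turbidity. Each test was run in triplicate and MICs come from at least two repetitions.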
For the compound `O=C(O)/C=C/C=C/c1ccc(O)c(O)c1` [DEMETHYLENATED PIPERIC ACID], the outcome was inactive.

What is called MIC is the least concentration at which growth counts as inhibited. On to `O=C(O)/C=C/C=C/c1ccc2c(c1)OCO2` [PIPERIC ACID], for which the MIC is 20 mM (≈ 4360 µg/mL). In other words, the millimolar range.

In the case of `COc1cc(/C=C/C(=O)CC(=O)/C=C/c2ccc(OC(=O)[C@@H](N)CCC(=O)O)c(OC)c2)ccc1OC(=O)[C@@H](N)CCC(=O)O`, the MIC turned out to be 20 mM (≈ 12500 µg/mL).

For `COc1cc(/C=C/C(=O)CC(=O)/C=C/c2ccc(OC(=O)CN)c(OC)c2)ccc1OC(=O)CN`, the result was inactive.

A further assay relates to Staphylococcus saprophyticus. Nature of the assay: Antibacterial activity against Staphylococcus saprophyticus at 5 umol/ml after 24 hrs by Kirby-Bauer's disk diffusion assay. Type of assay: functional. A digest of the protocol: (§2)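 Kirby-Bauer disc diffusion. Compounds were dissolved in acetone and serially diluted. Sterile 6 mm discs were soaked in the solutions and dried. 1 ml of bacterial broth culture was spread on Mueller-Hinton agar plates and the discs were placed aseptically. Plates were incubated upright at 37 °C for 24 h and the inhibition zone was measured with a scale.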
Background: In agar diffusion tests the substance spreads into inoculated agar from a disc or well.
Consider `COc1cc(/C=C/C(=O)CC(=O)/C=C/c2ccc(OC(=O)CN)c(OC)c2)ccc1OC(=O)CN`, for which the “inhibition zone (IZ)” value is 10 mm.

A further assay relates to Escherichia coli. Nature of the assay: Antibacterial activity against Escherichia coli after 18 hrs by broth microdilution susceptibility test. Type of assay: functional. In short, it runs like this: as §1
On the technique in general: In broth dilution the organism is exposed to a series of concentrations in liquid medium.
For the compound `O=C(O)/C=C/C=C/c1ccc(O)c(O)c1` [DEMETHYLENATED PIPERIC ACID], the outcome was inactive.

`O=C(O)/C=C/C=C/c1ccc2c(c1)OCO2` [PIPERIC ACID]: the outcome was inactive.

In the case of `COc1cc(/C=C/C(=O)CC(=O)/C=C/c2ccc(OC(=O)[C@@H](N)CCC(=O)O)c(OC)c2)ccc1OC(=O)[C@@H](N)CCC(=O)O`, the result was inactive.

As for `COc1cc(/C=C/C(=O)CC(=O)/C=C/c2ccc(OC(=O)CN)c(OC)c2)ccc1OC(=O)CN`, the MIC was found to be 20 mM (≈ 9650 µg/mL).

For another assay, the system named is Micrococcus. Nature of the assay: Antibacterial activity against Micrococcus at 5 umol/ml after 24 hrs by Kirby-Bauer's disk diffusion assay. Type of assay: functional. A digest of the protocol:
as §2
In the case of `COc1cc(/C=C/C(=O)CC(=O)/C=C/c2ccc(OC(=O)CN)c(OC)c2)ccc1OC(=O)CN`, the “inhibition zone (IZ)” value is 10 mm.

The next assay relates to Enterobacter cloacae. Nature of the assay: Antibacterial activity against Enterobacter cloacae at 20 umol/ml after 24 hrs by Kirby-Bauer's disk diffusion assay. Type of assay: functional. A digest of the protocol: as §2
In the case of `O=C(O)/C=C/C=C/c1ccc(O)c(O)c1` [DEMETHYLENATED PIPERIC ACID], the “inhibition zone (IZ)” value was found to be 18 mm.

Regarding `COc1cc(/C=C/C(=O)CC(=O)/C=C/c2ccc(OC(=O)CN)c(OC)c2)ccc1OC(=O)CN`, the “inhibition zone (IZ)” value is 12 mm.

Another assay deals with Candida parapsilosis. Nature of the assay: Antifungal activity against Candida parapsilosis at 20 umol/ml after 48 hrs. Type of assay: functional. A digest of the protocol: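 Clinical isolates from diagnosed patients, subcultured on Sabouraud dextrose agar slants at 30 °C for 10–12 days. Inoculum from 48 h SDA cultures at 37 °C, dislodged into sterile saline and brought to 5 ml. Suspension swab-spread on SDA plates poured 5 mm deep, excess decanted. Sterile 6 mm discs charged with compound. Fluconazole reference.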
Regarding `OC(Cn1cncn1)(Cn1cncn1)c1ccc(F)cc1F` [FLUCONAZOLE], the “inhibition zone (IZ)” value is 20 mm.

In another assay the test system is HeLa. Nature of the assay: Antiproliferative activity against human HeLa cells after 48 hrs by MTT assay. In kind it is functional, cell-based. In short, it runs like this:
(§3)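 KB and HeLa cells were grown in DMEM with 10% heat-inactivated fetal calf serum and penicillin-streptomycin at 37 °C, 5% CO2. Cells were seeded at 5×10³ per well. After 16 h the medium was replaced with medium containing compound diluted from stock. MTT (from a 5 mg/ml 10× stock) was added for 4 h at 37 °C. Crystals were dissolved in DMSO and OD read at 570 nm, 48 h after treatment.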
With `COc1cc(/C=C/C(=O)CC(=O)/C=C/c2ccc(OC(=O)[C@@H](N)CCC(=O)O)c(OC)c2)ccc1OC(=O)[C@@H](N)CCC(=O)O`, the result was Active.

Another assay concerns Klebsiella aerogenes. Nature of the assay: Antibacterial activity against Klebsiella aerogenes at 20 umol/ml after 24 hrs by Kirby-Bauer's disk diffusion assay. Type of assay: functional. A digest of the protocol:
as §2
On to `O=C(O)/C=C/C=C/c1ccc2c(c1)OCO2` [PIPERIC ACID], for which the “inhibition zone (IZ)” value is recorded as 8 mm.

For the compound `COc1cc(/C=C/C(=O)CC(=O)/C=C/c2ccc(OC(=O)[C@@H](N)CCC(=O)O)c(OC)c2)ccc1OC(=O)[C@@H](N)CCC(=O)O`, the “inhibition zone (IZ)” value is 9 mm.

The next assay concerns Candida albicans. Nature of the assay: Antifungal activity against Candida albicans at 20 umol/ml after 48 hrs. In kind it is functional. A digest of the protocol:
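Clinical fungal isolates were subcultured on Sabouraud dextrose agar. For the inoculum, cultures were grown on Sabouraud dextrose agar for 48 h at 37 °C. Conidia were dislodged into sterile saline, the suspension was brought to 5 ml, and the microconidia were counted. This suspension was swabbed over Sabouraud dextrose agar plates poured 5 mm deep, and excess was decanted. Sterile 6 mm discs were charged with compound.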
For `OC(Cn1cncn1)(Cn1cncn1)c1ccc(F)cc1F` [FLUCONAZOLE], the “inhibition zone (IZ)” value was 29 mm.

In the case of `O=C(O)/C=C/C=C/c1ccc(O)c(O)c1` [DEMETHYLENATED PIPERIC ACID], the “inhibition zone (IZ)” value is on record as 16 mm.

The next assay deals with Staphylococcus saprophyticus. Nature of the assay: Antibacterial activity against Staphylococcus saprophyticus at 10 umol/ml after 24 hrs by Kirby-Bauer's disk diffusion assay. Type of assay: functional. In short, it runs like this: as §2
For `COc1cc(/C=C/C(=O)CC(=O)/C=C/c2ccc(OC(=O)CN)c(OC)c2)ccc1OC(=O)CN`, the “inhibition zone (IZ)” value is recorded as 12 mm.

In another assay the test system is Micrococcus. Nature of the assay: Antibacterial activity against Micrococcus after 18 hrs by broth microdilution susceptibility test. In kind it is functional. In short, it runs like this: as §1
`O=C(O)/C=C/C=C/c1ccc(O)c(O)c1` [DEMETHYLENATED PIPERIC ACID] had an MIC of 10 mM (≈ 2060 µg/mL).

Compound `COc1cc(/C=C/C(=O)CC(=O)/C=C/c2ccc(OC(=O)[C@@H](N)CCC(=O)O)c(OC)c2)ccc1OC(=O)[C@@H](N)CCC(=O)O` showed an MIC of 5 mM (≈ 3130 µg/mL).

With `COc1cc(/C=C/C(=O)CC(=O)/C=C/c2ccc(OC(=O)CN)c(OC)c2)ccc1OC(=O)CN`, it took 10 mM (≈ 4820 µg/mL) to inhibit growth (MIC).

The subject of the next assay is KB. Nature of the assay: Antiproliferative activity against human KB cells after 48 hrs by MTT assay. Type of assay: functional, cell-based. In short, it runs like this:
as §3
In general terms: Tetrazolium assays rely on reduction of a dye to a coloured formazan, in cell work by metabolically active cells.
`COc1cc(/C=C/C(=O)CC(=O)/C=C/c2ccc(OC(=O)[C@@H](N)CCC(=O)O)c(OC)c2)ccc1OC(=O)[C@@H](N)CCC(=O)O`: the outcome was Active.

In the next assay the test system is Micrococcus. Nature of the assay: Antibacterial activity against Micrococcus at 20 umol/ml after 24 hrs by Kirby-Bauer's disk diffusion assay. In kind it is functional. In short, it runs like this:
as §2
On to `O=C(O)/C=C/C=C/c1ccc(O)c(O)c1` [DEMETHYLENATED PIPERIC ACID], for which the “inhibition zone (IZ)” value stood at 15 mm.

For the compound `COc1cc(/C=C/C(=O)CC(=O)/C=C/c2ccc(OC(=O)[C@@H](N)CCC(=O)O)c(OC)c2)ccc1OC(=O)[C@@H](N)CCC(=O)O`, the “inhibition zone (IZ)” value is on record as 18 mm.

With `COc1cc(/C=C/C(=O)CC(=O)/C=C/c2ccc(OC(=O)CN)c(OC)c2)ccc1OC(=O)CN`, the “inhibition zone (IZ)” value is given as 15 mm.

The next assay has as its system Enterobacter cloacae. Nature of the assay: Antibacterial activity against Enterobacter cloacae after 18 hrs by broth microdilution susceptibility test. Type of assay: functional. A digest of the protocol:
as §1
With `O=C(O)/C=C/C=C/c1ccc(O)c(O)c1` [DEMETHYLENATED PIPERIC ACID], the MIC came to 10 mM (≈ 2060 µg/mL).

As to `COc1cc(/C=C/C(=O)CC(=O)/C=C/c2ccc(OC(=O)[C@@H](N)CCC(=O)O)c(OC)c2)ccc1OC(=O)[C@@H](N)CCC(=O)O`, the result was inactive.

Consider `COc1cc(/C=C/C(=O)CC(=O)/C=C/c2ccc(OC(=O)CN)c(OC)c2)ccc1OC(=O)CN`, for which the result was inactive.

A further assay relates to Staphylococcus saprophyticus. Nature of the assay: Antibacterial activity against Staphylococcus saprophyticus at 20 umol/ml after 24 hrs by Kirby-Bauer's disk diffusion assay. In kind it is functional. In short, it runs like this: as §2
Turning to `O=C(O)/C=C/C=C/c1ccc(O)c(O)c1` [DEMETHYLENATED PIPERIC ACID], the “inhibition zone (IZ)” value amounted to 10 mm.

Regarding `COc1cc(/C=C/C(=O)CC(=O)/C=C/c2ccc(OC(=O)CN)c(OC)c2)ccc1OC(=O)CN`, the “inhibition zone (IZ)” value came out at 14 mm.

A further assay has as its system Staphylococcus saprophyticus. Nature of the assay: Antibacterial activity against Staphylococcus saprophyticus after 18 hrs by broth microdilution susceptibility test. In kind it is functional. A digest of the protocol:
as §1
For `O=C(O)/C=C/C=C/c1ccc(O)c(O)c1` [DEMETHYLENATED PIPERIC ACID], the lowest concentration to inhibit growth (MIC) was 20 mM (≈ 4120 µg/mL).

As to `O=C(O)/C=C/C=C/c1ccc2c(c1)OCO2` [PIPERIC ACID], the result was inactive.

As to `COc1cc(/C=C/C(=O)CC(=O)/C=C/c2ccc(OC(=O)[C@@H](N)CCC(=O)O)c(OC)c2)ccc1OC(=O)[C@@H](N)CCC(=O)O`, the outcome was inactive.

Turning to `COc1cc(/C=C/C(=O)CC(=O)/C=C/c2ccc(OC(=O)CN)c(OC)c2)ccc1OC(=O)CN`, the outcome was inactive.

A further assay concerns Micrococcus. Nature of the assay: Antibacterial activity against Micrococcus at 10 umol/ml after 24 hrs by Kirby-Bauer's disk diffusion assay. In kind it is functional. In short, it runs like this:
as §2
With `COc1cc(/C=C/C(=O)CC(=O)/C=C/c2ccc(OC(=O)[C@@H](N)CCC(=O)O)c(OC)c2)ccc1OC(=O)[C@@H](N)CCC(=O)O`, the “inhibition zone (IZ)” value worked out at 16 mm.

On to `COc1cc(/C=C/C(=O)CC(=O)/C=C/c2ccc(OC(=O)CN)c(OC)c2)ccc1OC(=O)CN`, for which the “inhibition zone (IZ)” value came to 13 mm.
